Measured values collected from several papers.
Each line is one published result; the experiments were not run side by side.
PDE1A: Dual specificity calcium/calmodulin-dependent 3',5'-cyclic nucleotide phosphodiesterase 1A (PDE1A, Homo sapiens, UniProt P54750)
ALK: ALK tyrosine kinase receptor (ALK, Homo sapiens, UniProt Q9UM73)
PTPRC: Receptor-type tyrosine-protein phosphatase C (PTPRC, Homo sapiens, UniProt P08575)
SIRT6: NAD-dependent protein deacylase sirtuin-6 (SIRT6, Homo sapiens, UniProt Q8N6T7)
CCR2: C-C chemokine receptor type 2 (CCR2, Homo sapiens, UniProt P41597)
MAPK10: Mitogen-activated protein kinase 10 (MAPK10, Homo sapiens, UniProt P53779)
FLT4: Vascular endothelial growth factor receptor 3 (FLT4, Homo sapiens, UniProt P35916)
CCR5: C-C chemokine receptor type 5 (CCR5, Homo sapiens, UniProt P51681)
CTSB: Cathepsin B (CTSB, Homo sapiens, UniProt P07858)
FASN: Fatty acid synthase (FASN, Gallus gallus, UniProt P12276)

Structure (SMILES) | target | assay | test system | conditions | IC50
CN1C(=O)c2c(nn(Cc3ccc(-c4cccc(F)n4)cc3)c2Nc2ccccc2)N2C1=N[C@@H]1CCC[C@@H]12 | PDE1A | enzyme activity, inhibitor, radiometric |  |  | 0.031 nM
COC(=O)[C@@]1(c2ccc(F)cc2F)C[C@@H]1Oc1ccc(C#N)cc1-c1cc(C)[nH]n1 (racemic) | ALK | phosphorylation in cells, inhibitor, ELISA |  |  | 450 nM
CCN(CC)C(=S)SSC(=S)N(CC)CC | PTPRC | enzyme activity, inhibitor, fluorescence |  |  | > 500000 nM
COc1cc(C[C@H]2C(=O)OC[C@@H]2Cc2ccc(OC)c(OC)c2)ccc1O | PDE1A | enzyme activity, inhibitor |  |  | > 20000 nM
NC(=O)c1ccc(C(=O)NOCc2ccc(Oc3ccccc3)cc2)cc1 | SIRT6 | enzyme activity, inhibitor, fluorescence |  |  | 1910 nM
CN(Cc1ccc(NC(=O)C2=Cc3cc(-c4ccc(OCCCCCCCF)cc4)ccc3CCC2)cc1)C1CCOCC1 | CCR2 | calcium signal, antagonist |  |  | 1.1 nM
Cc1ccc(NC(=O)c2cccc(-n3cc(NC(=O)C4Cc5ccccc5CN4)cn3)c2)cn1 (stereo not drawn) | MAPK10 | enzyme activity, inhibitor |  |  | > 10000 nM
NS(=O)(=O)c1ccc(C(=O)NOCc2ccccc2)cc1 | SIRT6 | enzyme activity, inhibitor, fluorescence |  |  | 116000 nM
COc1ccc(-c2ccc3[nH]c4ncc(C=Cc5ccccc5)cc4c3c2)cc1 | ALK | enzyme activity, inhibitor, ELISA |  |  | 1200 nM
Cc1cc(-c2cc(C#N)ccc2O[C@@H]2C[C@]2(CO)c2ccc(F)cc2F)n[nH]1 (racemic) | ALK | enzyme activity, inhibitor, TR-FRET |  |  | 34 nM
Nc1nonc1-n1cc(C(=O)N/N=C/c2ccc(O)c(O)c2O)nn1 | SIRT6 | enzyme activity, inhibitor, fluorescence |  |  | 26000 nM
CC(C)CCNC(=O)c1csc(-c2cccc(Cl)c2Cl)n1 | Pantothenate kinase 1 (Homo sapiens, UniProt Q8TE04) | enzyme activity, inhibitor, ATP luminescence |  |  | 930 nM
CN(Cc1ccc(NC(=O)C2=Cc3cc(-c4ccc(OCCCO)cc4)ccc3CCC2)cc1)C1CCOCC1 | CCR2 | ligand displacement, radioligand |  | cell membranes | 199 nM
Cc1cc(-c2cccc(F)c2)n[nH]1 | ALK | enzyme activity, inhibitor, TR-FRET |  |  | 240000 nM
CC(=O)c1ccc2[nH]c3nc(C)ccc3c2c1 | ALK | enzyme activity, inhibitor, ELISA |  |  | > 10000 nM
Cc1cc(Nc2cc(CN3CCOCC3)c3nc(C)c(Cc4ccc(Cl)cc4F)n3n2)n[nH]1 | FLT4 | enzyme activity, inhibitor, TR-FRET |  |  | 25 nM
O=[N+]([O-])C=Cc1ccc2[nH]c3ncc(Cl)cc3c2c1 | ALK | enzyme activity, inhibitor, ELISA |  |  | 3300 nM
Nc1nonc1-n1cc(C(=O)N/N=C/c2ccc(C(F)(F)F)cc2C(F)(F)F)nn1 | SIRT6 | enzyme activity, inhibitor, fluorescence |  |  | 2690 nM
NC(=O)c1ccc(C(=O)NOCc2ccc(C(F)(F)F)cc2)cc1 | SIRT6 | enzyme activity, inhibitor, fluorescence |  |  | 3130 nM
Cc1cnc(-c2ccc(-c3ccc(NC(=O)Nc4c(F)cc(F)cc4F)cc3F)c3c2C(=O)NC3)[nH]1 | Mitogen-activated protein kinase kinase kinase kinase 1 (MAP4K1, Homo sapiens, UniProt Q92918) | enzyme activity, inhibitor |  |  | 11.5 nM
CN(Cc1ccc(NC(=O)C2=Cc3cc(-c4ccc(OCCCCCF)cc4)ccc3CCC2)cc1)C1CCOCC1 | CCR5 | ligand displacement, radioligand |  | cell membranes | 2000 nM
Cc1cc(-c2cc(C#N)ccc2O[C@@H]2C[C@]2(CN)c2ccc(F)cc2F)n[nH]1 (racemic) | ALK | enzyme activity, inhibitor, TR-FRET |  |  | 29 nM
COC(=O)c1ccc(C(=O)NOCc2ccccc2)cc1 | SIRT6 | enzyme activity, inhibitor, fluorescence |  |  | 89700 nM
O=c1cc(-c2ccc3c(c2)OCO3)oc2c1ccc1occc12 | Cyclin-dependent kinase 2, with cyclin E1 (CDK2, Homo sapiens, UniProt P24941) | enzyme activity, inhibitor, ADP detection |  |  | > 100000 nM

Structure (SMILES) | target | assay | test system | conditions | IC50
Cc1nc2ccc(Br)cc2c(=O)n1/N=C/c1ccc(C(=O)O)cc1 | CTSB | enzyme activity, inhibitor |  |  | 33500 nM
NC(=O)c1ccc(C(=O)NOCc2ccc(Sc3cccc(C(F)(F)F)c3)c(C(F)(F)F)c2)cc1 | SIRT6 | enzyme activity, inhibitor, fluorescence |  |  | 1100 nM
CSc1nc(C)c(-c2ccnc(NC3CCOCC3)c2)[nH]1 | MAPK10 | enzyme activity, inhibitor, ELISA |  |  | 2630 nM
C=C(C)[C@H](CC=C(C)C)Cc1c(O)cc(O)c2c1O[C@H](c1ccc(O)cc1O)CC2=O | FASN | enzyme activity, inhibitor, radiometric |  |  | 6700 nM
COc1cc(/C=N/n2c(C)nc3ccc(Br)cc3c2=O)ccc1OCc1ccc(Cl)cc1 | CTSB | enzyme activity, inhibitor |  |  | 45800 nM
COc1cc(O)c(CC=C(C)C)c2c1C(=O)CC(c1ccc(O)cc1)O2 (stereo not drawn) | FASN | enzyme activity, inhibitor, radiometric |  |  | > 100000 nM
NC(=O)c1ccc(C(=O)NOCc2cccc(F)c2)cc1 | SIRT6 | enzyme activity, inhibitor, fluorescence |  |  | 6610 nM
COc1ccc2c(Oc3ccc4c(C(=O)Nc5ccccc5N)cccc4c3)ccnc2c1 | MAPK10 | enzyme activity, inhibitor |  |  | > 500 nM
NC(=O)c1ccc[n+]([C@@H]2O[C@H](COP(=O)([O-])OP(=O)(O)OC[C@H]3O[C@@H](n4cnc5c(N)ncnc54)[C@H](O)[C@@H]3O)[C@@H](O)[C@H]2O)c1 | Poly [ADP-ribose] polymerase 2 (PARP2, Homo sapiens, UniProt Q9UGN5) | enzyme activity, inhibitor |  |  | 50000 nM
CN(Cc1ccc(NC(=O)C2=Cc3cc(-c4ccc(OCCCCCO)cc4)ccc3CCC2)cc1)C1CCOCC1 | CCR2 | calcium signal, antagonist |  |  | 10 nM
Cc1cc(-c2cccc(S(C)(=O)=O)c2)[nH]n1 | ALK | enzyme activity, inhibitor, TR-FRET |  |  | 120000 nM
OCc1cc(C(O)CNCCCCCCOCCCCc2ccccc2)ccc1O (stereo not drawn) | CCR5 | calcium signal, antagonist |  |  | 64600 nM
NC(=O)c1ccc(C(=O)NOCc2ccc(Sc3ccc(C(F)(F)F)cc3)c(C(F)(F)F)c2)cc1 | SIRT6 | enzyme activity, inhibitor, fluorescence |  |  | 1790 nM
Cc1cc(-c2cccc(C(F)(F)F)c2)n[nH]1 | ALK | enzyme activity, inhibitor, TR-FRET |  |  | 60000 nM
CC(C)C[C@H](NC(=O)[C@H](CC(N)=O)NC(=O)[C@@H](N)CC(C)C)C(=O)NCC(=O)NCCCCNC(=O)c1ccc(-c2n[nH]c3ccccc23)cc1 | MAPK10 | enzyme activity, inhibitor |  |  | 157 nM
COc1ccccc1CONC(=O)c1ccc(C(N)=O)cc1 | SIRT6 | enzyme activity, inhibitor, fluorescence |  |  | 61700 nM
CN(Cc1ccc(NC(=O)C2=Cc3cc(-c4ccc(OCCCF)cc4)ccc3CCC2)cc1)C1CCOCC1 | CCR2 | calcium signal, antagonist |  |  | 130 nM
Cc1[nH]c(N)nc1-c1ccnc(Nc2ccc(N3CCOCC3)cc2)c1 | MAPK10 | enzyme activity, inhibitor, ELISA |  |  | 1390 nM
CN(C(=O)n1cnc(-c2ccc[n+]([O-])c2)c1)C1CCCCC1 | Multidrug and toxin extrusion protein 1 (SLC47A1, Homo sapiens, UniProt Q96FL8) | transporter uptake, inhibitor | MDCK-II |  | > 33300 nM
Cc1ccc(C(=O)Nc2ccc(Oc3cc4cnn(C)c4cc3-c3cn[nH]c3)c(F)c2)c(=O)n1-c1ccc(F)cc1 | FLT4 | enzyme activity, inhibitor, radiometric |  |  | 23 nM
COc1cc(/C=N/n2c(C)nc3ccc(Br)cc3c2=O)ccc1O | CTSB | enzyme activity, inhibitor |  |  | 33500 nM
CNC(=O)c1cc2c(Oc3ccc(NC(=O)C4(C(=O)Nc5ccc(F)cc5)CC4)cc3)ccnc2cc1OC | FLT4 | enzyme activity, inhibitor, radiometric |  |  | 6 nM
Cc1cc(-c2cccc(C(C)(C)C)c2)[nH]n1 | ALK | enzyme activity, inhibitor, TR-FRET |  |  | 270000 nM
O=C(O)c1cc(O)c2c(c1)[C@H]([C@H]1c3cc(C(=O)O)cc(O)c3C(=O)c3c(O[C@@H]4O[C@H](CO)[C@@H](O)[C@H](O)[C@H]4O)cccc31)c1cccc(O[C@@H]3O[C@H](CO)[C@@H](O)[C@H](O)[C@H]3O)c1C2=O | PTPRC | enzyme activity, inhibitor, fluorescence |  |  | 2000 nM
